Experimental data as given in ChEMBL document CHEMBL1641459, “Virtual screening and synthesis of quinazolines as novel JAK2 inhibitors” (Bioorg Med Chem, 2011).
Calls of active or inactive are those of the source. No cut-off for these calls is given here.

System: HT-29
Experiment: Induction of cell cycle arrest in human HT-29 cells assessed as increase accumulation at G2/M phase at 10 to 30 uM after 48 hrs by flow cytometry
Assay type: functional, cell-based
Settings: not given
Summary of the method: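 HT-29 cells at 70–80% confluence treated at 10, 20 and 30 µM for 48 h, ethanol-fixed (70%, 1 h on ice), propidium iodide stained with RNase A, DNA content analysed by flow cytometry; three independent experiments, Student's t-test versus untreated control.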

N#C/C(=C\c1ccc(O)c(O)c1)C(=O)NCc1ccccc1 was tested, and the Activity was “Active”.

Biological target: Tyrosine-protein kinase JAK2 (Homo sapiens) (UniProt O60674)
Experiment: Inhibition of human JAK2-mediated IL6-induced Stat3-STAT3-dependent luciferase activity in human HT-29 cells at 5 to 20 uM by Western blotting
Assay type: cell-based
Settings: in the assay text read “by luciferase reporter gene assay” for “by Western blotting”
Summary of the method: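 HT-29 cells co-transfected with pSTAT3-Luc and phRL-TK; after 24 h serum-starved overnight, treated 1 h with compound at varying concentrations and stimulated with IL-6 (20 ng/mL); dual luciferase readout normalised to Renilla; three independent experiments, Student's t-test.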

Chain of Tyrosine-protein kinase JAK2 (Homo sapiens) (O60674 whole entry): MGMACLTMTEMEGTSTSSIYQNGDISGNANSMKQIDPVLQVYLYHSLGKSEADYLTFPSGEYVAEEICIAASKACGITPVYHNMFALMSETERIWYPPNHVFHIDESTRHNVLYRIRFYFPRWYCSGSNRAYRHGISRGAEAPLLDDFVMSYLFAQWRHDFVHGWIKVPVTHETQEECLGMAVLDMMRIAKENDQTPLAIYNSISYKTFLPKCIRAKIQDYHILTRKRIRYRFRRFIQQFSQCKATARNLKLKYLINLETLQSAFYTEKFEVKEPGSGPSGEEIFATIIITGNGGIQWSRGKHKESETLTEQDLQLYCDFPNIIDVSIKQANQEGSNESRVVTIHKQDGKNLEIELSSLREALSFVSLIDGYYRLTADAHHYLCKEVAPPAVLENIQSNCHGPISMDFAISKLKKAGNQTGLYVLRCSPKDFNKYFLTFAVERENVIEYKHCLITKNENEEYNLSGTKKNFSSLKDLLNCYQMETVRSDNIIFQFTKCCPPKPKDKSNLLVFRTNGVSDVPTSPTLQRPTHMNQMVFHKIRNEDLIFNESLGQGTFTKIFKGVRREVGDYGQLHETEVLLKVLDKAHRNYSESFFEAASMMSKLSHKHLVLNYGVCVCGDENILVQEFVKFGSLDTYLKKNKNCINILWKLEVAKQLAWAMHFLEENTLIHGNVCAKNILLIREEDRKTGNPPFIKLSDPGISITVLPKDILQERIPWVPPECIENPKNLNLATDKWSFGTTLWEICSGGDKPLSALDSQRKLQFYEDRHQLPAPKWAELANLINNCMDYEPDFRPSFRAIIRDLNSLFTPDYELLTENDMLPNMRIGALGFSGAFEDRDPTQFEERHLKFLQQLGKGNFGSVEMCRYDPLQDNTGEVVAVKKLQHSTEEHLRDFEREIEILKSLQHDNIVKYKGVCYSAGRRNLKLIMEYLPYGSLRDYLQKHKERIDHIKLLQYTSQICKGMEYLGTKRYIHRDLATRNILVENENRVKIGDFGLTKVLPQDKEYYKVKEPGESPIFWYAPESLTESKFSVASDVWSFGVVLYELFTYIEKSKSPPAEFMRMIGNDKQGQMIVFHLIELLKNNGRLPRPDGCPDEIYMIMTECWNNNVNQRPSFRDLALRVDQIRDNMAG

With COc1cc2ncnc(Nc3cccc4ccccc34)c2cc1OC the inhibition was “Active”.

Biological target: Tyrosine-protein kinase JAK2 (Homo sapiens) (UniProt O60674)
Experiment: Inhibition of IL-6-induced JAK2 phosphorylation in human HT-29 cells at 50 to 100 uM by Western blotting
Assay type: cell-based
Settings: not given
Summary of the method: (§1)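 HT-29 cells treated with IL-6 for 0.5 h, then compound (10, 20 µM or 50, 100 µM); lysed in ice-cold Hepes/Triton X-100 buffer with protease/phosphatase inhibitors, 30–40 µg protein immunoblotted for JAK2 and p-JAK2, ECL detection, GAPDH control; densitometry as % of control, three independent experiments.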

In the case of N#C/C(=C\c1ccc(O)c(O)c1)C(=O)NCc1ccccc1, the inhibition is reported as “Active”.

Biological target: Tyrosine-protein kinase JAK2 (Homo sapiens) (UniProt O60674)
Experiment: Inhibition of IL-6-induced JAK2 phosphorylation in human HT-29 cells at 10 to 20 uM by Western blotting
Assay type: cell-based
Settings: not given
Summary of the method: as §1

For N#C/C(=C\c1ccc(O)c(O)c1)C(=O)NCc1ccccc1, the inhibition was “inactive”.

Biological target: Tyrosine-protein kinase JAK2 (Homo sapiens) (UniProt O60674)
Experiment: Inhibition of recombinant JAK2 at 20 uM
Settings: not given

Going from COc1ccc(CCNc2ncnc3cc(OC)c(OC)cc23)cc1OC to COCCNc1ncnc2cc(OC)c(OC)cc12, the inhibition rises from 25.3% to 38%.

Compared with COc1cc2ncnc(Nc3cccc(O)c3)c2cc1OC, COc1cccc(Nc2ncnc3cc(OC)c(OC)cc23)c1 is higher in inhibition: 23.8% for the first, 29.4% for the second.

First: COc1cc2ncnc(Nc3nc4c(Cl)cccc4s3)c2cc1OC
Second: COc1cc2ncnc(Nc3ccccc3C)c2cc1OC
The inhibition of the first is higher: 14.4% for the first, 10.6% for the second.

Going from COc1cc2ncnc(Nc3cccc4ccccc34)c2cc1OC to COc1cc2ncnc(Nc3ccc(O)cc3)c2cc1OC, the inhibition falls from 43% to 33.1%.

Going from COc1cc2ncnc(NN3CCOCC3)c2cc1OC to COc1cc2ncnc(NCCN3CCOCC3)c2cc1OC, the inhibition falls from 44.4% to 29.5%.

First: N#C/C(=C\c1ccc(O)c(O)c1)C(=O)NCc1ccccc1
Second: COc1cc2ncnc(Nc3ccc(Br)cc3)c2cc1OC
The inhibition of the first is higher: 55.1% for the first, 29.3% for the second.

In the case of COc1cc2ncnc(Nc3ccc(C)cc3)c2cc1OC, the inhibition is reported as 18.4%.

System: SK-OV-3
Experiment: Cytotoxicity against human SKOV3 cells after 48 hrs by MTT assay
Assay type: functional, cell-based
Settings: SK-OV-3, 48 h

COc1ccc(CCNc2ncnc3cc(OC)c(OC)cc23)cc1OC and COCCNc1ncnc2cc(OC)c(OC)cc12 cannot be ordered by IC50: greater than 100 µM for the first, greater than 100 µM for the second.

Going from COc1cc2ncnc(Nc3cccc(O)c3)c2cc1OC to COc1cccc(Nc2ncnc3cc(OC)c(OC)cc23)c1, the IC50 rises from 37.5 µM to greater than 100 µM. The first is the more potent here.

Going from COc1ccc(Nc2ncnc3cc(OC)c(OC)cc23)cc1 to COc1cc2ncnc(Nc3ccc(C)cc3)c2cc1OC, the IC50 falls from greater than 100 µM to 91.9 µM. The second is the more potent here.

COc1cc2ncnc(Nc3nc4c(Cl)cccc4s3)c2cc1OC and COc1cc2ncnc(Nc3ccccc3C)c2cc1OC cannot be ordered by IC50: greater than 100 µM for the first, greater than 100 µM for the second.

First: COc1cc2ncnc(Nc3cccc4ccccc34)c2cc1OC
Second: COc1cc2ncnc(Nc3ccc(O)cc3)c2cc1OC
The IC50 of the first is 4.5-fold lower: 16.7 µM for the first, 74.6 µM for the second. The first is the more potent here.

COc1cc2ncnc(NN3CCOCC3)c2cc1OC and COc1cc2ncnc(NCCN3CCOCC3)c2cc1OC cannot be ordered by IC50: greater than 100 µM for the first, greater than 100 µM for the second.

With COc1cc2ncnc(Nc3ccc(Br)cc3)c2cc1OC the IC50 was greater than 100 µM.

Biological target: Tyrosine-protein kinase JAK2 (Mus musculus) (UniProt Q62120)
Experiment: Inhibition of IL-6-induced JAK2 phosphorylation in mouse embryonic stem cells at 20 uM by Western blotting
Assay type: cell-based
Settings: not given
Summary of the method: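 Mouse embryonic stem cells pretreated with IL-6, then exposed to compound; p-JAK2 level assessed by Western blotting.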

Chain of Tyrosine-protein kinase JAK2 (Mus musculus) (Q62120 whole entry): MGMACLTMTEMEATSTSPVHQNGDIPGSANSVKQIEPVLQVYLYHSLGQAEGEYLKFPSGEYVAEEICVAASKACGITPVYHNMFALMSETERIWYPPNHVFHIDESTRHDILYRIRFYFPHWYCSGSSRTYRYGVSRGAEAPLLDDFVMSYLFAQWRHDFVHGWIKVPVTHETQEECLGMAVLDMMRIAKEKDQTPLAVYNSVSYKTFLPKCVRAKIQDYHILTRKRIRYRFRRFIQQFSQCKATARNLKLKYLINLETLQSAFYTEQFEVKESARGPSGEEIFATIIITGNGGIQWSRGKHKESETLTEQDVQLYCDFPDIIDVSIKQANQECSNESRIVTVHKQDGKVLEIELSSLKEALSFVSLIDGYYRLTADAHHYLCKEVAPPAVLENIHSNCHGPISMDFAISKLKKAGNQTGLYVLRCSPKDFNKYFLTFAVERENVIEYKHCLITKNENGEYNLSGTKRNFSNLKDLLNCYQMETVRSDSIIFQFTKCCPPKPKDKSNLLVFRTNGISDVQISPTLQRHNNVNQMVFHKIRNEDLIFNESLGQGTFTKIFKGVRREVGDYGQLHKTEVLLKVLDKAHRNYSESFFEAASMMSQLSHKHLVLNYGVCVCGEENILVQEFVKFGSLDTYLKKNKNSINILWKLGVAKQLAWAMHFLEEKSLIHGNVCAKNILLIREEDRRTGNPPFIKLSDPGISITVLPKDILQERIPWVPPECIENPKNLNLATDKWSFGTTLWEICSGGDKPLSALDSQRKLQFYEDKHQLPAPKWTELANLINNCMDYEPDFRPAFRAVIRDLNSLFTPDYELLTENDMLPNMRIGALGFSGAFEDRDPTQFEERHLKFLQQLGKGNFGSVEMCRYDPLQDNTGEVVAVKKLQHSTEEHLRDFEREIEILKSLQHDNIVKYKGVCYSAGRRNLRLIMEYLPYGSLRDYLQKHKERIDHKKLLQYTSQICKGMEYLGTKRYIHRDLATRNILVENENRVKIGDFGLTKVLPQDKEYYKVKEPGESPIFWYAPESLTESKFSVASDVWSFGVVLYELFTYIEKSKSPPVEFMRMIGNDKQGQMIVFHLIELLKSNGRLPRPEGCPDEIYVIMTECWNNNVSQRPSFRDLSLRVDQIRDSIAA

In the case of COc1cc2ncnc(NN3CCOCC3)c2cc1OC, the inhibition is reported as “Active”.

System: HeLa
Experiment: Cytotoxicity against human HeLa cells after 48 hrs by MTT assay
Assay type: functional, cell-based
Settings: not given

COc1ccc(CCNc2ncnc3cc(OC)c(OC)cc23)cc1OC and COCCNc1ncnc2cc(OC)c(OC)cc12 cannot be ordered by IC50: greater than 100 µM for the first, greater than 100 µM for the second.

First: COc1cc2ncnc(Nc3cccc(O)c3)c2cc1OC
Second: COc1cccc(Nc2ncnc3cc(OC)c(OC)cc23)c1
The IC50 of the first is lower: 43.9 µM for the first, greater than 100 µM for the second. The first is the more potent here.

COc1cc2ncnc(Nc3nc4c(Cl)cccc4s3)c2cc1OC and COc1cc2ncnc(Nc3ccccc3C)c2cc1OC cannot be ordered by IC50: greater than 100 µM for the first, greater than 100 µM for the second.

Compared with COc1cc2ncnc(Nc3cccc4ccccc34)c2cc1OC, COc1cc2ncnc(Nc3ccc(O)cc3)c2cc1OC is 6.4-fold higher in IC50: 8.02 µM for the first, 51.5 µM for the second.

COc1cc2ncnc(NN3CCOCC3)c2cc1OC and COc1cc2ncnc(NCCN3CCOCC3)c2cc1OC cannot be ordered by IC50: greater than 100 µM for the first, greater than 100 µM for the second.

First: N#C/C(=C\c1ccc(O)c(O)c1)C(=O)NCc1ccccc1
Second: COc1cc2ncnc(Nc3ccc(C)cc3)c2cc1OC
The IC50 of the first is higher: greater than 100 µM for the first, 99.5 µM for the second.

System: HT-29
Experiment: Cytotoxicity against human HT-29 cells upto 25 uM after 48 hrs by MTT assay
Assay type: functional, cell-based
Settings: not given
Summary of the method: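 MTT assay: cells seeded at 1 × 10⁵ cells/mL in RPMI-1640 with 10% FBS, compounds added after 24 h at various concentrations and exposed 48 h; MTT (5 mg/mL stock in PBS) added for 4 h, formazan dissolved in DMSO, absorbance read at 540 nm. Cells cultured in RPMI-1640, 10% FBS, 37 °C, 5% CO₂.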

In the case of N#C/C(=C\c1ccc(O)c(O)c1)C(=O)NCc1ccccc1, the Activity is reported as “inactive”.

System: HT-29
Experiment: Induction of cell cycle arrest in human HT-29 cells assessed as increase accumulation at G2/M phase at 5 to 20 uM after 24 hrs by flow cytometry
Assay type: functional, cell-based
Settings: not given
Summary of the method: (§2)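 HT-29 cells grown to 70–80% confluence, treated at 5, 10 and 20 µM for 24 h, fixed in 70% ethanol 1 h on ice, stained with propidium iodide (50 µg/mL) plus RNase A for 30 min in the dark at room temperature, DNA content by flow cytometry; means of three independent experiments, Student's t-test.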

In the case of COc1cc2ncnc(Nc3cccc4ccccc34)c2cc1OC, the Activity is reported as “Active”.

System: HT-29
Experiment: Induction of cell cycle arrest in human HT-29 cells assessed as decrease in accumulation at G1 phase at 5 to 20 uM after 24 hrs by flow cytometry
Assay type: functional, cell-based
Settings: not given
Summary of the method: as §2

COc1cc2ncnc(Nc3cccc4ccccc34)c2cc1OC was tested, and the Activity was “Active”.

System: HT-29
Experiment: Cytotoxicity against human HT-29 cells after 48 hrs by MTT assay
Assay type: functional, cell-based
Settings: HT-29, 48 h

COc1ccc(CCNc2ncnc3cc(OC)c(OC)cc23)cc1OC and COCCNc1ncnc2cc(OC)c(OC)cc12 cannot be ordered by IC50: greater than 100 µM for the first, greater than 100 µM for the second.

Compared with COc1cc2ncnc(Nc3cccc(O)c3)c2cc1OC, COc1cccc(Nc2ncnc3cc(OC)c(OC)cc23)c1 is higher in IC50: 59.7 µM for the first, greater than 100 µM for the second.

COc1cc2ncnc(Nc3nc4c(Cl)cccc4s3)c2cc1OC and COc1cc2ncnc(Nc3ccccc3C)c2cc1OC cannot be ordered by IC50: greater than 100 µM for the first, greater than 100 µM for the second.

Compared with COc1cc2ncnc(Nc3cccc4ccccc34)c2cc1OC, COc1cc2ncnc(Nc3ccc(O)cc3)c2cc1OC is 12-fold higher in IC50: 7.65 µM for the first, 93 µM for the second.

COc1cc2ncnc(NN3CCOCC3)c2cc1OC and COc1cc2ncnc(NCCN3CCOCC3)c2cc1OC cannot be ordered by IC50: greater than 100 µM for the first, greater than 100 µM for the second.

Going from N#C/C(=C\c1ccc(O)c(O)c1)C(=O)NCc1ccccc1 to COc1cc2ncnc(Nc3ccc(Br)cc3)c2cc1OC, the IC50 rises from 78.5 µM to greater than 100 µM.

COc1cc2ncnc(Nc3ccc(C)cc3)c2cc1OC gave an IC50 of 57.9 µM.

Biological target: Tyrosine-protein kinase JAK2 (Homo sapiens) (UniProt O60674)
Experiment: Inhibition of IL-6-induced JAK2 phosphorylation in human HT-29 cells by Western blotting
Assay type: cell-based
Settings: not given
Summary of the method: as §1

With COc1cc2ncnc(Nc3cccc4ccccc34)c2cc1OC the inhibition was “Dose-dependent effect”.
